Active and inactive are the calls of the source. No cut-off for these calls is given here.
How the values were obtained:
[1] = biological target: Receptor-type tyrosine-protein kinase FLT3 (Homo sapiens, UniProt P36888, D835Y); test: Inhibition of human partial length FLT3 D835Y mutant (Q580 to Y969 residues) expressed in bacterial expression system using poly [Glu, Try] 4:1 as substrate in presence of [gamma-33P]ATP
How it was run: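 Recombinant kinase assays were run radiometrically by an outside contract service. Activity was read as 33P incorporation into each kinase's substrate and expressed relative to a DMSO control.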

[2] = biological target: ALK tyrosine kinase receptor (Homo sapiens, UniProt Q9UM73); test: Inhibition of wild-type human partial length ALK (I1088 to E1409 residues) expressed in mammalian expression system using poly [Glu, Try] 4:1 as substrate in presence of [gamma-33P]ATP
Sequence of ALK tyrosine kinase receptor (Q9UM73 whole entry, the tested form may be a part): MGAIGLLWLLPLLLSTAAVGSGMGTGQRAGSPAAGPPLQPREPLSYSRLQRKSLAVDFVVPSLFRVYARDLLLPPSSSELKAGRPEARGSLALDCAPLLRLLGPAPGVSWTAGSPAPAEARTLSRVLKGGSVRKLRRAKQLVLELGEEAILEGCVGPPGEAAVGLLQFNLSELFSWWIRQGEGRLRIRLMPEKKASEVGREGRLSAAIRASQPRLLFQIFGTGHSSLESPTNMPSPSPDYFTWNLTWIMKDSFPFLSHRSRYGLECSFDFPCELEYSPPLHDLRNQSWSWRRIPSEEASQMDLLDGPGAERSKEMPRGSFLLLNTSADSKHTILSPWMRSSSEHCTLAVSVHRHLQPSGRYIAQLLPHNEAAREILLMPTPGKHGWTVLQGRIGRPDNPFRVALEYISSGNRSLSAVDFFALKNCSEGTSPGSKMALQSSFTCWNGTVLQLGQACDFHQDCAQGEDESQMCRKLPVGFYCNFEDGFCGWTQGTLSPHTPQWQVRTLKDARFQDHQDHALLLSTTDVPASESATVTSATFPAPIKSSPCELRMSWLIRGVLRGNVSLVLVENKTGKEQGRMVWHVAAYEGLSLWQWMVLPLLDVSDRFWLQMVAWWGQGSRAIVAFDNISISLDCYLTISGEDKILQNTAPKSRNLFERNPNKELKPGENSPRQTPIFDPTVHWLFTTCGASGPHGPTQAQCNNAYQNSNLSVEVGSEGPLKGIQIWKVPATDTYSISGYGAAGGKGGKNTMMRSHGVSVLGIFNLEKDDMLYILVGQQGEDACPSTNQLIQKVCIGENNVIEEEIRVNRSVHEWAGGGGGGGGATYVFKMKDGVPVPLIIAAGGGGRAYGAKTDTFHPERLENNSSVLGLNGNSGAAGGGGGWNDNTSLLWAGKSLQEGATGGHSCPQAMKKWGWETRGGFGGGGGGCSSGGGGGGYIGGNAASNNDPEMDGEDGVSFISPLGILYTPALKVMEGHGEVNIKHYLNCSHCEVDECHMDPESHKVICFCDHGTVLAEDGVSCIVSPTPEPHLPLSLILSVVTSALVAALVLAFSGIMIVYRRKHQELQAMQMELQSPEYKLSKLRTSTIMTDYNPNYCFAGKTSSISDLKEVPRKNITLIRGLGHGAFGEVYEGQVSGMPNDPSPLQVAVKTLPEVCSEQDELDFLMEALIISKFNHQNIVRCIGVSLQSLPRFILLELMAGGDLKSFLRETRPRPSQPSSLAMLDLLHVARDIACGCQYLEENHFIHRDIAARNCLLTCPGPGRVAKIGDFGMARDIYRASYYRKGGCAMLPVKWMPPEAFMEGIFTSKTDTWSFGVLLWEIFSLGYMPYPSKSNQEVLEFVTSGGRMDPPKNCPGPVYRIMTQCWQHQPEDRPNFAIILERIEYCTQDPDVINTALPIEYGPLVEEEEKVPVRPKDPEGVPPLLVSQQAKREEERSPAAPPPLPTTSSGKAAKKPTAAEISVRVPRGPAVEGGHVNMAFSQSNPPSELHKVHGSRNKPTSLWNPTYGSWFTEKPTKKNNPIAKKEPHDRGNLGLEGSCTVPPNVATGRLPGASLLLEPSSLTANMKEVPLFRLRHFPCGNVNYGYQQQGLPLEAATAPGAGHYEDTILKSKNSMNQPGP
How it was run: (§1)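 Radiometric assay on recombinant kinase: ³³P incorporation into the kinase substrate was measured and activity was expressed relative to a DMSO control.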

[3] = biological target: Epidermal growth factor receptor (Homo sapiens, UniProt P00533); test: Inhibition of wild-type human partial length EGFR (R669 to V1011 residues) expressed in bacterial expression system using poly [Glu, Try] 4:1 as substrate in presence of [gamma-33P]ATP; how it was run: as §1
Sequence of Epidermal growth factor receptor (P00533 whole entry, the tested form may be a part): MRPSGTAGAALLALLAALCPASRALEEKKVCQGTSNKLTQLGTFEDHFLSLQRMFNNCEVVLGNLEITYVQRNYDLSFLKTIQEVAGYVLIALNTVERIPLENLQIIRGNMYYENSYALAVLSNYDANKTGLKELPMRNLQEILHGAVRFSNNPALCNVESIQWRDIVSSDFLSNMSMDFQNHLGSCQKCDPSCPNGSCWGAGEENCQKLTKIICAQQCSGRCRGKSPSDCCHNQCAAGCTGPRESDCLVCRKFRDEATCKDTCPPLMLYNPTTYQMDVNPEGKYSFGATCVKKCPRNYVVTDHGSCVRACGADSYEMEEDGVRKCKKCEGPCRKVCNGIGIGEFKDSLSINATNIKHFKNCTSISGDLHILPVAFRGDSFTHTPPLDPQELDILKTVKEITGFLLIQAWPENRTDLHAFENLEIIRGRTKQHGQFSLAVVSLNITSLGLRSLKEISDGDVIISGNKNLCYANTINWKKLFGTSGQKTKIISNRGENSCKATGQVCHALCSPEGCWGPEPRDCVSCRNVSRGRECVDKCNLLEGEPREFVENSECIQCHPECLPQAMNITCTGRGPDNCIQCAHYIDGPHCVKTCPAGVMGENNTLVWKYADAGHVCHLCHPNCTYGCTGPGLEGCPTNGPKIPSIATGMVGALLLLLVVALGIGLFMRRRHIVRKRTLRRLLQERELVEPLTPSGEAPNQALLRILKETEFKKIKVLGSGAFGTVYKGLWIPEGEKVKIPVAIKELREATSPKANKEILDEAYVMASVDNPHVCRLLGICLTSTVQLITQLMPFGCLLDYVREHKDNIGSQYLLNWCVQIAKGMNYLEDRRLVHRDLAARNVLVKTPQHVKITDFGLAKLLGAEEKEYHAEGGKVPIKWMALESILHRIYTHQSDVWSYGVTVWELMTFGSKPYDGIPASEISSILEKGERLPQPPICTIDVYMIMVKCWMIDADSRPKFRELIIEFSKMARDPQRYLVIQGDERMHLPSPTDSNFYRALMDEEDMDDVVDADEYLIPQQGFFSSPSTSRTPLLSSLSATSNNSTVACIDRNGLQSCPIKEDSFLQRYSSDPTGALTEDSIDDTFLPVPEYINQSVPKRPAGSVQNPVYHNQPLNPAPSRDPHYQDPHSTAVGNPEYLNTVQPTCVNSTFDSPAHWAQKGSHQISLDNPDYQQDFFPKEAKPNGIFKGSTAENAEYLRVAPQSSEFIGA

[4] = biological target: Aurora kinase B (Homo sapiens, UniProt Q96GD4); test: Inhibition of wild-type human partial length AURKB (D25 to A303 residues) expressed in mammalian expression system using poly [Glu, Try] 4:1 as substrate in presence of [gamma-33P]ATP; how it was run: as §1
Sequence of Aurora kinase B (Q96GD4 whole entry, the tested form may be a part): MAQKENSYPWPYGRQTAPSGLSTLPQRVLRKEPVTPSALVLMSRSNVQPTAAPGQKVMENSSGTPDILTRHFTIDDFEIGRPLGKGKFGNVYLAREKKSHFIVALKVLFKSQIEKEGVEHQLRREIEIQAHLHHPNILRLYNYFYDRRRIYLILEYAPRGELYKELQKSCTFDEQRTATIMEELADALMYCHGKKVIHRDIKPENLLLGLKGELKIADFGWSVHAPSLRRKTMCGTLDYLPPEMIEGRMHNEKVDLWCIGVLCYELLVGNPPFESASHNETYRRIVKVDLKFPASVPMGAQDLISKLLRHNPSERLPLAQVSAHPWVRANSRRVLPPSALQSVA

[5] = tested on: MV4-11; test: Antiproliferative activity against human MV4-11 cells after 5 days by PrestoBlue assay; type: functional, cell-based
[6] = Selectivity ratio of EC50 for human AXL-negative BT474 cells to EC50 for mouse AXL-positive breast cancer cells; type: functional
How it was run: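 AXL− BT474 and AXL+ cells were each dosed with 8-point half-log series (0.03–100 μM) and read by PrestoBlue at day 5 (n = 2). EC50s were fitted for each line, and the ratio is EC50(AXL−)/EC50(AXL+).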

[7] = tested on: BT-474; test: Antiproliferative activity against human AXL-negative BT474 cells after 5 days by PrestoBlue assay; type: functional, cell-based; conditions: BT-474, 120 h
How it was run: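 8-point half-log dose–response, 0.03–100 μM. Cell viability read with PrestoBlue reagent at day 5. EC50 calculated from the curves. SD from n = 2. Screened alongside an AXL+ line, with foretinib as the positive control.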

**Q.** With `CNc1ncc2c(-c3ccc(N4CCN(C)CC4)nc3)nn(CC3CCCC3)c2n1` as the compound, how does the IC50 [1] read?
**A.** The IC50 was 12 nM.

**Q.** What about the IC50 [2] of the same compound?
**A.** The IC50 was 190 nM.

**Q.** And the IC50 [3]?
**A.** Its IC50 is > 10000 nM.

**Q.** What about the IC50 [4] of the same compound?
**A.** The IC50 was 170 nM.

**Q.** And the Activity [5]?
**A.** The Activity was “Active”.

**Q.** With `CNc1ncc2c(-c3ccc(N4CCNCC4)cc3)nn(Cc3cn(Cc4ccccc4)nn3)c2n1` as the compound, how does the “Ratio EC50” value [6] read?
**A.** Its value is <1.

**Q.** Which IC50 [1] does the source give for `Nc1nc(Nc2ccc3c(c2)CC[C@@H](N2CCCC2)CC3)nn1-c1cc2c(nn1)-c1ccccc1CCC2` [BEMCENTINIB] here?
**A.** The IC50 was 2 nM.

**Q.** What about the IC50 [2] of the same compound?
**A.** Its IC50 is 530 nM.

**Q.** And the IC50 [3]?
**A.** The IC50 was 3900 nM.

**Q.** And the IC50 [4]?
**A.** Its IC50 is 100 nM.

**Q.** What about the Activity [5] of the same compound?
**A.** The Activity was “Active”.

**Q.** For `CNc1ncc2c(-c3ccc(N4CCNCC4)nc3)nn(CC3CCCC3)c2n1`, which “Ratio EC50” value [6] is on record?
**A.** Its value is 2.

**Q.** What about the EC50 [7] of the same compound?
**A.** Its EC50 is 1640 nM.
